In the library only some 1.9% were active in any assay of this set; here they are far more common.
VIM-2 inh = blocks Pseudomonas aeruginosa VIM-2 metallo-beta-lactamase. inhibition, % at 5.6 µM. AID 1527. actives 0.89% (n = 290,000). purified VIM-2, nitrocefin hydrolysis, epi-absorbance fluorescence;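 active = inhibition above the mean of all tested compounds plus 3 SD, cutoff set per screening run, cut at about 7.5% in these data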;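 note: red hydrolysis product quenches plate fluorescence so inhibitors raise well fluorescence; 0% = enzyme with DMSO and 100% = DMSO without enzyme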
UBC9 SUMO inh = SUMOylation inhibition; P63279; HTRF SUMOylation assay, SAE1/SAE2 + UBC9, in vitro; inhibition, % at 35 µM; actives 0.36% (n = 290,000); AID 2006; in the data active = inhibition above about 50%, passing the limit was not always enough
p-CIP stab down = p/CIP protein destabilization; Q05BA5; F442A p/CIP-EGFP cells, EGFP fluorescence, 16 h; decrease of EGFP signal, % at 10 µM; actives 0.01% (n = 290,000);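 active = EGFP signal decrease of at least 30% at 10 µM or well 3 SD below plate mean, unless failing retest; inactive = the rest, including hits failing retest or dose response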
Fh CTSL1 inh = cathepsin L1 inhibition, PFM18AAP counter-screen. actives 0.49% (n = 300,000). recombinant F. hepatica cathepsin L1, Z-Leu-Arg-MCA fluorescence. inhibition, % at 5.96 µM;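 active = inhibition above the mean of all tested compounds plus 3 SD, set per screening campaign, cut at about 17% in these data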;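 note: 0% = plate median of test compound wells and 100% = 1 µM Z-Phe-Ala-diazomethylketone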
IMP-1 inh-1 = blocks Pseudomonas aeruginosa IMP-1 metallo-beta-lactamase. purified IMP-1, nitrocefin hydrolysis, epi-absorbance fluorescence. AID 1556. inhibition, % at 5.6 µM. actives 0.45% (n = 290,000);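 active = inhibition above the mean plus 3 SD of all compounds in the same screening run, cut at about 4.5% in these data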;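 note: 0% = IMP-1 with DMSO and 100% = DMSO wells lacking enzyme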
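System: Purified recombinant IMP-1 metallo-beta-lactamase enzyme | Measured by: Fluorescence quenching readout, ex 480/em 530 nm | Replication: Singlicate | Incubation: 15 min preincubation plus 25 min reaction at 25 °C | Evaluation: Percent inhibition from optical density relative to buffer-blank wells | Benchmarks: DMSO with and without IMP-1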
T cell HTS = T cell immune modulation candidate; 2C CD8+ T cell-vesicle binding, flow cytometry; hits give low values; response (vesicle binding), % at 7 µM; actives 0.068% (n = 330,000);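 active = response, share of CD8 T cells binding vesicles, and their 90th percentile fluorescence all below set limits, cut at about 80% in these data, passing the limit was not always enough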;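 note: values below 100% mean blocked vesicle binding to the CD8+ T cells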
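Test system: purified 2C TCR transgenic mouse naive CD8+ T cells. Probe or stimulus: QL9-peptide-loaded Drosophila micro-vesicles bearing Ld, ICAM-1 and B7-1. Incubation: binding step 1.5 h, 37 °C, antibody labelling 20 min, ice. Measured by: flow cytometry of vesicle-bound cells.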
IMP-1 inh-2 = blocks IMP-1 metallo-beta-lactamase in VIM-2 selectivity screen. shares compounds with VIM-2 inh. purified IMP-1, nitrocefin hydrolysis, epi-absorbance fluorescence. inhibition, % at 5.6 µM. 1,300 tested, under 10 active. AID 1856; call rule not given here;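 note: 0% = enzyme with vehicle and 100% = vehicle without enzyme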
VIM-2 FRET ctr = VIM-2 FRET inhibition, artifact counter-screen | purified VIM-2, CCF2 FRET substrate hydrolysis | inhibition, % at 5.6 µM | actives 23% (n = 1,300) | AID 1857 | shares compounds with VIM-2 inh;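 active = inhibition above the mean of all tested compounds plus 3 SD, cut at about 19% in these data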;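 note: 0% = VIM-2 plus DMSO and 100% = no enzyme wells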
TEM-1 inh = blocks E. coli TEM-1 beta-lactamase in VIM-2 selectivity screen; shares compounds with VIM-2 inh; Purified TEM-1, nitrocefin hydrolysis, epi-absorbance fluorescence; AID 1866; actives 3% (n = 1,300); inhibition, % at 5.6 µM;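 active = inhibition above that campaign's mean inhibition plus 3 SD, cut at about 0.46% in these data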;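 note: 0% = TEM-1 with DMSO and 100% = TEM-1 with 100 µM potassium clavulanate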
VIM-2 confirm 2 = confirmation of P. aeruginosa VIM-2 metallo-beta-lactamase inhibitors. inhibition, % at 5.6 µM. purified VIM-2, nitrocefin hydrolysis, epi-absorbance. actives 96% (n = 1,300). shares compounds with VIM-2 inh;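 active = inhibition of the VIM-2 beta-lactamase enzyme above about 11% from the earlier first-round screen, limit read from the data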;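 note: 0% = VIM-2 with DMSO and 100% = buffer wells without enzyme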
An asterisk follows results filed as active; x = no result given.

SMILES	VIM-2 inh	UBC9 SUMO inh	p-CIP stab down	Fh CTSL1 inh	IMP-1 inh-1	T cell HTS	others
CCc1cc(=O)oc2cc(OCC(=O)NCCCn3ccnc3)ccc12	10.9*	7.8	1.0	0.2	-2.1	179.1
Cc1sc2c(=O)n3c(nc2c1C(=O)NCCCN1CCOCC1)CCCCC3	17.8*	-6.8	6.5	-0.3	-3.1	169.8	IMP-1 inh-2=-2.3;VIM-2 FRET ctr=-0.1;TEM-1 inh=-6.3;VIM-2 confirm 2=36.3*
CC1CC(C)CN(C(=O)c2ccc(CNc3c(N4CCCC4)c(=O)c3=O)cc2)C1 (stereo not given)	-0.6	21.5	-16.6	-3.6	-2.0	329.8
O=C(Cn1[nH]c(=O)c2ccccc2c1=O)NC1CCN(Cc2ccccc2)CC1	20.4*	9.8	-2.9	1.2	-2.6	428.7	IMP-1 inh-2=-3.1;VIM-2 FRET ctr=-3.8;TEM-1 inh=-4.2;VIM-2 confirm 2=36.5*
CC(=O)c1cccc(NC(=O)COC(=O)C2=COCCO2)c1	-2.1	-10.1	-4.0	-7.0	-0.1	345.2
Cc1cc(-c2ccccc2)nc2cc(C(=O)NCCCn3ccnc3)nn12	16.9*	27.7	3.5	-6.1	-1.2	358.4	IMP-1 inh-2=-1.8;VIM-2 FRET ctr=-9.2;TEM-1 inh=-5.4;VIM-2 confirm 2=28.1*
CN1CCN(C(=O)CCCOc2cc(=O)n(C)c3ccccc23)CC1	18.4*	6.3	-0.2	0.0	-2.9	199.5	IMP-1 inh-2=-2.7;VIM-2 FRET ctr=-1.8;TEM-1 inh=-5.2;VIM-2 confirm 2=38.5*
CCOc1cccc(C(=O)NC(=S)Nc2ccc(N3CCN(CC)CC3)cc2)c1	44.5*	-5.1	9.3	3.3	-0.7	238.8	IMP-1 inh-2=-3.5;VIM-2 FRET ctr=-3.8;TEM-1 inh=-8.0;VIM-2 confirm 2=76.7*
COc1ccc(N2CC(C(=O)N3CCN(c4ccccc4OC)CC3)CC2=O)cc1 (stereo not given)	-4.4	7.7	2.0	-0.6	-2.1	238.6
Cc1ccnc(N/C=C(/NC(=O)c2ccccc2)C(=O)NN)n1	-2.6	0.7	-4.8	15.7	-2.6	302.8
CC1(OC(=O)C2CCCC2)C(=O)C=C2C=C(c3ccsc3)N(CCCCO)C=C2C1=O (stereo not given)	x	12.7	0.0	8.9	x	363.5
O=C1NC(=O)/C(=C\c2cn(CC(=O)N3CCOCC3)c3ccccc23)S1	1.1	-5.6	6.3	9.0	-0.3	176.7
Cc1cc(NC(=O)CCC(=O)N(c2ccccc2)C(C(=O)NC2CCCC2)c2ccccc2C)no1 (stereo not given)	-2.7	-10.0	6.1	2.3	-2.2	241.0
COC(=O)c1c(NC(=O)c2cccc(N3C(=O)CCC3=O)c2)sc2c1CCN(C(C)=O)C2	24.0*	20.0	-10.2	2.9	-2.5	232.9	IMP-1 inh-2=-3.7;VIM-2 FRET ctr=-2.0;TEM-1 inh=-6.7;VIM-2 confirm 2=39.4*
COc1ccc2nc(C)cc(NCCN3CCOCC3)c2c1	-0.7	-5.0	-5.0	1.0	-2.2	473.1
CCc1c(C)c(C#N)c2nc3ccccc3n2c1NC	13.6*	18.6	-2.5	4.7	-3.4	193.6	IMP-1 inh-2=-3.6;VIM-2 FRET ctr=1.2;TEM-1 inh=-7.0;VIM-2 confirm 2=20.9*
O=C(C1CCN(Cc2ccc(F)cc2)CC1)N1CCN(C/C=C/c2ccccc2)CC1	-1.6	-4.9	4.5	-5.0	-2.1	337.1
O=C(Nc1ccncc1)c1ccccc1-c1ccccc1	-2.3	26.3	-11.6	3.9	-2.4	113.3
CCCn1c(=N)c(S(=O)(=O)c2ccc(F)cc2)cc2c(=O)n3cccc(C)c3nc21	12.7*	7.3	-5.9	1.1	-1.4	594.2	IMP-1 inh-2=-0.9;VIM-2 FRET ctr=-4.3;TEM-1 inh=2.9*;VIM-2 confirm 2=27.1*
CC(=O)N1CCN(S(=O)(=O)c2ccc(C)cc2)C1c1ccc(N(C)C)cc1 (stereo not given)	30.7*	16.8	-5.7	3.1	-3.2	515.3	IMP-1 inh-2=-2.8;VIM-2 FRET ctr=50.9*;TEM-1 inh=-3.8;VIM-2 confirm 2=37.0*
Cc1ccc(C(=O)NC(=S)Nc2ccc(S(=O)(=O)N3CCN(C)CC3)cc2)cc1	31.4*	-1.3	2.7	1.2	-1.9	412.4	IMP-1 inh-2=-2.0;VIM-2 FRET ctr=-0.2;TEM-1 inh=-8.1;VIM-2 confirm 2=62.7*
O=C(COC(=O)CCC(=O)c1cccs1)Nc1ccccc1C(F)(F)F	x	x	x	x	x	263.6
COc1ccc(C=Nc2cccnc2N)cc1	1.2	16.1	-3.8	-4.4	-2.3	348.1
CN1CCN(c2ccc(NC(=O)c3cccc(OCc4ccccc4)c3)cc2)CC1	12.3*	-0.3	-1.1	6.3	-1.4	205.0	IMP-1 inh-2=-2.7;VIM-2 FRET ctr=-0.4;TEM-1 inh=-5.1;VIM-2 confirm 2=28.4*
CCN1CCN(c2nn3c(=O)c4ccccc4nc3c3ccccc23)CC1	18.2*	17.4	-3.1	0.9	-2.0	393.2	IMP-1 inh-2=-2.1;VIM-2 FRET ctr=4.5;TEM-1 inh=-1.6;VIM-2 confirm 2=30.1*
SMILES	VIM-2 inh	UBC9 SUMO inh	p-CIP stab down	Fh CTSL1 inh	IMP-1 inh-1	T cell HTS	others
Cc1cc(Cl)n2c(nc3ccccc32)c1C#N	20.5*	27.4	-8.1	x	-3.0	x	IMP-1 inh-2=-3.0;VIM-2 FRET ctr=-7.6;TEM-1 inh=-7.0;VIM-2 confirm 2=33.7*
CCc1cc(=O)oc2cc(C)cc(OC(C)C(=O)NCCCn3ccnc3)c12 (stereo not given)	36.5*	21.9	-11.9	-2.5	-3.2	333.0	IMP-1 inh-2=-3.3;VIM-2 FRET ctr=-8.9;TEM-1 inh=-4.0;VIM-2 confirm 2=49.2*
CC(=O)Nc1ccc(SCCC2CCCCN2C)cc1 (stereo not given)	-5.1	9.8	-2.1	-0.7	-3.7	296.8
CCn1c(CSc2ncccn2)nnc1SCC(=O)N1CCCCC1	1.3	-4.1	3.9	-3.9	-1.2	296.7
CCOC(=O)c1c(S(=O)(=O)Nc2ccccc2OCC)c(C)n(C)c1C	-1.8	-5.3	-9.5	-3.4	-3.5	141.5
CCCCN(CC)CCNC(=O)c1cc2c(=O)n(C)c3ccccc3c2n1C	20.7*	5.8	-2.6	-0.4	-1.9	232.4	IMP-1 inh-2=-3.0;VIM-2 FRET ctr=1.9;TEM-1 inh=-7.1;VIM-2 confirm 2=29.8*
CN(C)C(=O)c1ccc(Nc2nc(-c3cccs3)nc3ccccc23)cc1	21.9*	20.8	-14.6	5.9	-1.5	247.7	IMP-1 inh-2=-3.1;VIM-2 FRET ctr=0.2;TEM-1 inh=-6.6;VIM-2 confirm 2=24.8*
CCN(CC)c1cc(C)c(C#N)c2nc3ccccc3n12	-2.5	11.2	-13.5	5.5	-4.2	175.7
CCCCCCCC(=O)O	x	x	x	x	x	243.9
Cn1c(=O)c2c(SCc3cccnc3)nc(C3CC3)nc2n(C)c1=O	29.4*	18.2	-16.2	1.4	-3.6	415.1	IMP-1 inh-2=-3.0;VIM-2 FRET ctr=-8.2;TEM-1 inh=-3.8;VIM-2 confirm 2=49.0*
O=C(Cn1cnc2c(NC(=O)OCc3ccccc3)ncnc21)NCc1ccccn1	x	x	x	x	x	264.7
O=C(CCN1C(=O)C2CC=CCC2C1=O)Nc1cccc(Cl)c1 (stereo not given)	-5.3	2.5	10.6	-3.0	-3.9	572.2
Cc1ccc(C(=O)N[C@@H](C)CN2C3=NC[C@H](C)N3C[C@H]2Cc2ccc(O)cc2)cc1Br	x	8.8	1.2	x	x	x
Cc1ccc(CNS(=O)(=O)c2cc3c4c(c2)CCN4C(=O)CC3)cc1	x	x	x	6.5	x	507.6
CCc1ccc2nc3nc(C)cc(C)c3c(N)c2c1	22.9*	38.3	5.4	3.6	-1.6	181.2	IMP-1 inh-2=-1.2;VIM-2 FRET ctr=-8.4;TEM-1 inh=-2.9;VIM-2 confirm 2=41.3*
Cc1c(C)c2ccc(OC(C)C(=O)NCCCn3ccnc3)c(C)c2oc1=O (stereo not given)	44.6*	10.4	-15.0	-0.5	0.0	669.2	IMP-1 inh-2=-2.4;VIM-2 FRET ctr=-4.2;TEM-1 inh=-10.9;VIM-2 confirm 2=53.7*
